The source made the active and inactive calls. No cut-off for these calls is given here.
How the values were obtained:
[1] = system: 3T3-L1; assay: Cytotoxicity against mouse 3T3L1 cells assessed as reduction in cell viability incubated for 48 hrs by CCK8 assay; assay type: cell-based; details: for IC50: Mus musculus, 3T3-L1, 48 h; for Activity: mouse, 3t3-l1, 48 h
Method in brief: (§1)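 3T3-L1 preadipocytes (maintained in DMEM/10% calf serum, 37 °C, 5% CO2) seeded 5×10^3 cells/well in 96-well plates, grown 24 h, then exposed to 1.25–80 µM for 48 h; controls 0.1% DMSO. CCK8 added for 2 h at 37 °C, absorbance at 450 nm. IC50 by logit method; n = 6 plates, ≥3 experiments.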

[2] = system: 3T3-L1; assay: Cytotoxicity against mouse 3T3L1 cells assessed as reduction in cell viability at <5 uM incubated for 48 hrs by CCK8 assay; assay type: cell-based; details: 3t3-l1, 48 h; method in brief: as §1
[3] = system: 3T3-L1; assay: Inhibition of lipid accumulation in mouse 3T3L1 cells at 2.5 to 5 uM incubated for 48 hrs by Oil Red O staining based spectrophotometry; assay type: functional, cell-based
Method in brief: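 Mature 3T3-L1 adipocytes (IBMX/DEX/insulin-differentiated, day 10) after 48 h treatment fixed in 10% buffered formalin 30 min, stained with diluted Oil Red O 1 h at room temperature, washed with 60% isopropanol, dye eluted with isopropanol, absorbance read at 510 nm; expressed as percent intracellular lipid.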

[4] = system: 3T3-L1; assay: Inhibition of triglyceride content in mouse 3T3L1 cells at 2.5 uM incubated for 48 hrs by triglyceride GPO-POD assay; assay type: functional; details: 3T3-L1, 48 h
Method in brief: (§2)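 Differentiated 3T3-L1 adipocytes treated 0, 2.5 or 5 µM for 48 h; lysates heated 70 °C for 10 min, centrifuged, supernatant mixed with GPO-POD working reagent 10 min at 37 °C, absorbance at 550 nm. TG normalized to BCA protein; 0.1% DMSO controls; mean ± SD of ≥3 experiments.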

[5] = system: 3T3-L1; assay: Inhibition of triglyceride content in mouse 3T3L1 cells at 5 uM incubated for 48 hrs by triglyceride GPO-POD assay; assay type: functional; details: 3T3-L1, 48 h; method in brief: as §2
[6] = system: 3T3-L1; assay: Induction of AMPK mRNA expression in mouse 3T3L1 cells at 5 uM incubated for 48 hrs by qPCR method; assay type: functional, cell-based
Method in brief: (§3)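 Mature 3T3-L1 adipocytes (confluent cells induced 3 days with 0.5 mmol/L IBMX, 1.0 µmol/L DEX, 10 mg/L insulin, then insulin 2 days, used ~day 10) treated 0, 2.5 or 5 µM for 48 h. Total RNA extracted, qPCR, normalized to β-actin; DMSO 0.1% controls; mean ± SD, three independent experiments.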

[7] = system: 3T3-L1; assay: Induction of Atgl mRNA expression in mouse 3T3L1 cells at 2.5 and 5 uM incubated for 48 hrs by qPCR method; assay type: functional, cell-based; method in brief: as §3
[8] = system: 3T3-L1; assay: Effect on Hsl mRNA expression in mouse 3T3L1 cells at 2.5 and 5 uM incubated for 48 hrs by qPCR method; assay type: functional, cell-based; method in brief: as §3
[9] = system: 3T3-L1; assay: Suppression of lipogenesis associated gene expression in mouse 3T3L1 cells assessed as reduction in Srebp-1c mRNA expression incubated for 48 hrs by qPCR method; assay type: functional, cell-based; method in brief: as §3
[10] = system: 3T3-L1; assay: Suppression of lipogenesis associated gene expression in mouse 3T3L1 cells assessed as reduction in Fasn mRNA expression at 5 uM incubated for 48 hrs by qPCR method; assay type: functional, cell-based; method in brief: as §3
[11] = system: 3T3-L1; assay: Suppression of lipogenesis associated gene expression in mouse 3T3L1 cells assessed as reduction in Scd1 mRNA expression at 2.5 and 5 uM incubated for 48 hrs by qPCR method; assay type: functional, cell-based; method in brief: as §3
[12] = system: 3T3-L1; assay: Suppression of lipogenesis associated gene expression in mouse 3T3L1 cells assessed as reduction in Acc mRNA expression at 2.5 and 5 uM incubated for 48 hrs by qPCR method; assay type: functional, cell-based; method in brief: as §3
[13] = system: 3T3-L1; assay: Cytotoxicity against mouse 3T3L1 cells assessed as reduction in cell viability at 1.25 to 5 uM incubated for 48 hrs by CCK8 assay; assay type: cell-based; details: 3t3-l1, 48 h; method in brief: as §1
[14] = system: 3T3-L1; assay: Cytotoxicity against mouse 3T3L1 cells assessed as reduction in cell viability at >10 uM incubated for 48 hrs by CCK8 assay; assay type: cell-based; details: 3t3-l1, 48 h; method in brief: as §1
[15] = system: 3T3-L1; assay: Cytotoxicity against mouse 3T3L1 cells assessed as reduction in cell viability at […] incubated for 48 hrs by CCK8 assay; assay type: cell-based; details: 3t3-l1, 48 h
[16] = system: 3T3-L1; assay: Reduction in Hsl mRNA expression in mouse 3T3L1 cells at 2.5 uM incubated for 48 hrs by qPCR method; assay type: functional, cell-based; method in brief: as §3
[17] = system: 3T3-L1; assay: Cytotoxicity against mouse 3T3L1 cells assessed as reduction in cell viability at 20 uM incubated for 48 hrs by CCK8 assay; assay type: cell-based; details: 3t3-l1, 48 h; method in brief: as §1

For `COc1ccc2cc3[n+](cc2c1OCCCCCCOc1c(O)cc2oc(-c4ccccc4)cc(=O)c2c1O)CCc1cc2c(cc1-3)OCO2`, the IC50 [1] was 9.42 µM, the Activity [1] was “Dose-dependent effect” and the Activity [2] was “Non-Toxic”. For the same compound, the inhibition [3] was “Active”, the inhibition at 2.5 µM [4] was 27.3% and the inhibition at 5 µM [5] was 37.4%. For the same compound, the Activity [6] was “Active”, the Activity [7] was “Active” and the Activity [8] was “inactive”. For the same compound, the inhibition [9] was “Dose-dependent effect”, the inhibition [10] was “Active” and the inhibition [11] was “Active”. The inhibition [12] was “Active”.
For `O=c1cc(-c2ccccc2)oc2cc(O)c(O)c(O)c12` [BAICALEIN], the IC50 [1] was 29.8 µM, the Activity [1] was “Dose-dependent effect” and the Activity [13] was “Non-Toxic”. The Activity [14] was “Toxic”, the Activity [15] was “Non-Toxic” and the Activity [6] was “Active”. For the same compound, the Activity [7] was “Active”, the Activity [16] was “Active” and the inhibition [9] was “Dose-dependent effect”. The inhibition [10] was “Active” and the inhibition [11] was “Active”.
With `COc1ccc2cc3[n+](cc2c1OC)CCc1cc2c(cc1-3)OCO2` [BERBERINE] the IC50 [1] was 21.8 µM, the Activity [1] was “Dose-dependent effect” and the Activity [17] was 45%. The Activity [7] was “Active”, the Activity [16] was “Active” and the inhibition [9] was “Dose-dependent effect”. For the same compound, the inhibition [10] was “Active” and the inhibition [11] was “Active”.

Source: ChEMBL document CHEMBL4043184, “The design and synthesis of a novel compound of berberine and baicalein that inhibits the efficacy of lipid accumulation in 3T3-L1 adipocytes” (Bioorg Med Chem, 2017)
